Laboratory results taken from ChEMBL document CHEMBL1125569, “5-HT3 receptor antagonists. 1. New quinoline derivatives” (J Med Chem, 1992).

Tests used:
[1] = biological target: T1, Serotonin 3 (5-HT3) receptor (Rattus norvegicus, UniProt P35563+Q9JJ16); experiment: Ability to displace [3H]quipazine binding to 5-hydroxytryptamine 3 receptor sites in NG 108-15.; format: protein-complex assay
T1 sequence (P35563 whole entry): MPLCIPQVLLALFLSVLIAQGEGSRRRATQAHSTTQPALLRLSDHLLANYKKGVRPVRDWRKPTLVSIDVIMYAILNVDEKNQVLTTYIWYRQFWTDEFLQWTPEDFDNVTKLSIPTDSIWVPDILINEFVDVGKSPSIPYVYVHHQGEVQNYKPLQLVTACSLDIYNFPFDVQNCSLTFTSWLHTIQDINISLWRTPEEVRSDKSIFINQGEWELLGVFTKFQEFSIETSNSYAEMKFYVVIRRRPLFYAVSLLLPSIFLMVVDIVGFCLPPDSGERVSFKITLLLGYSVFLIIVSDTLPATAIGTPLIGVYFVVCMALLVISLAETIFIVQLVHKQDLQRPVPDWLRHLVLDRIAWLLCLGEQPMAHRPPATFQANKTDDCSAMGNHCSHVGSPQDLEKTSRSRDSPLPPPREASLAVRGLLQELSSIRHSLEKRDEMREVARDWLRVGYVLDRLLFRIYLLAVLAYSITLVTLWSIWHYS
T1 sequence (Q9JJ16 whole entry): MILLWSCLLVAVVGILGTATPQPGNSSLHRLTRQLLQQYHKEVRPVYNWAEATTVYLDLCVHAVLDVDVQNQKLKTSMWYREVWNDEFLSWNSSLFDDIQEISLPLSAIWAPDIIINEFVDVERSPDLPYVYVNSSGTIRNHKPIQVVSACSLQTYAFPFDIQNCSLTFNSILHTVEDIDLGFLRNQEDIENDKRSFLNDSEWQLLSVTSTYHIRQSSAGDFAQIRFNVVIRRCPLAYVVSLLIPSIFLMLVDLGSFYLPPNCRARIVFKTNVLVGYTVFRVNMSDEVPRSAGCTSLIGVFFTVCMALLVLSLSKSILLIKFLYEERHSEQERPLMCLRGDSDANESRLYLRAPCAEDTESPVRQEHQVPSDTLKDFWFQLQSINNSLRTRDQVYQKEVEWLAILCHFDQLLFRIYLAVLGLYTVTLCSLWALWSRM
How it was run: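 Membranes from 3 × 10^6 NG 108-15 cells in 20 mM Tris-HCl pH 7.5 with 154 mM NaCl. Incubated with 2 nM [3H]quipazine and varying test concentrations, 37 °C for 60 min. Stopped with ice-cold buffer, then GF/C filtration and scintillation counting. Nonspecific binding defined with 10 μM MDL 72222. […] Mean ± SEM, n = 3.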

[2] = biological target: Serotonin 3 (5-HT3) receptor (Rattus norvegicus) (UniProt P35563+Q9JJ16); experiment: Inhibition of 5-HT induced bradycardia [Benzold-Jarisch (BJ) reflex test] in rats at 5 min administered intravenously; format: functional
How it was run: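 Male Wistar rats (230–330 g) under urethane (1.25 g/kg ip), tracheal cannula. Blood pressure taken from the left carotid, heart rate from the pressure trace. Compounds given iv via jugular vein. Bezold-Jarisch reflex evoked by bolus iv 5-HT 30 μg/kg, with challenges every 12 min. ED50 is the dose halving 5-HT bradycardia, by linear regression, 4 rats.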

[3] = biological target: T1, Serotonin 3 (5-HT3) receptor; experiment: Compound was evaluated for its ability to displace [3H]quipazine binding to 5-hydroxytryptamine 3 receptor sites in NG 108-15.; format: protein-complex assay
[4] = organism: Rattus norvegicus; experiment: animal or person; format: functional; details: 5 min

Structure (SMILES) | Ki [1] [nM] | ED50 [2] [mg/kg] | Ki [3] [nM] | ED50 [4] [mg/kg]
CN1C2CCC1CC(OC(=O)c1cc(=O)n(Cc3ccccc3)c3ccccc13)C2 (stereo not drawn) | 1.3 |  |  | 
CCCCCn1c(=O)cc(C(=O)OC2CC3CCC(C2)N3C)c2ccccc21 (stereo not drawn) | 0.96 | 0.059 |  | 
CN1C2CCC1CC(NC(=O)c1cc(O)nc3ccccc13)C2 (stereo not drawn) | > 100 |  |  | 
CCCn1c(=O)cc(C(=O)NC2CC3CCC(C2)N3C)c2ccccc21 (stereo not drawn) | 67 |  |  | 
CC(C)Cn1c(=O)cc(C(=O)OC2CC3CCC(C2)N3C)c2ccccc21 (stereo not drawn) | 0.47 | 0.069 |  | 
CCCOc1cc(C(=O)NC2CC3CCC(C2)N3C)c2ccccc2n1 (stereo not drawn) | 42 |  |  | 
CC(C)Oc1cc(C(=O)NC2CC3CCC(C2)N3C)c2ccccc2n1 (stereo not drawn) | 53 |  |  | 
CC(C)CCn1c(=O)cc(C(=O)OC2CC3CCC(C2)N3C)c2ccccc21 (stereo not drawn) | 1.5 | 0.059 |  | 
CN1C2CCC1CC(OC(=O)c1ccnc3ccccc13)C2 (stereo not drawn) |  |  | 7.1 | 
CN1C2CCC1CC(OC(=O)c1cc(O)nc3ccccc13)C2 (stereo not drawn) |  |  | 4.4 | 0.017
CCCCn1c(=O)c(CC)c(C(=O)OC2CC3CCC(C2)N3C)c2ccccc21 (stereo not drawn) | 160 |  |  | 
COc1cc(C(=O)OC2CC3CCC(C2)N3C)c2ccccc2n1 (stereo not drawn) | 0.58 | 5.64 |  | 
CN1C2CCC1CC(NC(=O)c1ccnc3ccccc13)C2 (stereo not drawn) | > 100 |  |  | 
CCCCn1c(=O)cc(C(=O)OC2CC3CCC(C2)N3C)c2ccccc21 (stereo not drawn) | 0.68 | 0.041 |  | 
CCCOc1cc(C(=O)OC2CC3CCC(C2)N3C)c2ccccc2n1 (stereo not drawn) | 0.32 | 6.78 |  | 
CC(C)Oc1cc(C(=O)OC2CC3CCC(C2)N3C)c2ccccc2n1 (stereo not drawn) | 0.31 | 1.62 |  | 
CC(C)n1c(=O)cc(C(=O)OC2CC3CCC(C2)N3C)c2ccccc21 (stereo not drawn) | 0.032 | 0.081 |  | 
CC(C)COc1cc(C(=O)OC2CC3CCC(C2)N3C)c2ccccc2n1 (stereo not drawn) | 0.44 | 0.24 |  | 

Structure (SMILES) | Ki [1] [nM] | ED50 [2] [mg/kg] | Ki [3] [nM] | ED50 [4] [mg/kg]
CCCCn1c(=O)c(CC)c(C(=O)NC2CC3CCC(C2)N3C)c2ccccc21 (stereo not drawn) | > 100 |  |  | 
CCCCOc1cc(C(=O)NC2CC3CCC(C2)N3C)c2ccccc2n1 (stereo not drawn) | 19 |  |  | 
CN1C2CCC1CC(NC(=O)c1cc(=O)n(-c3ccccc3)c3ccccc13)C2 (stereo not drawn) | 63 |  |  | 
CN1C2CCC1CC(OC(=O)c1cc(=O)n(C)c3ccccc13)C2 (stereo not drawn) | 2.6 | 0.18 |  | 
CCCCOc1cc(C(=O)OC2CC3CCC(C2)N3C)c2ccccc2n1 (stereo not drawn) | 0.39 | 0.2 |  | 
CCCCN1C(=O)CC(C(=O)OC2CC3CCC(C2)N3C)c2ccccc21 (stereo not drawn) | 8.7 |  |  | 
CCCCn1c(=O)cc(C(=O)NC2CC3CCC(C2)N3C)c2ccccc21 (stereo not drawn) | 60 |  |  | 
CCn1c(=O)cc(C(=O)OC2CC3CCC(C2)N3C)c2ccccc21 (stereo not drawn) | 1.1 | 0.022 |  | 
Cc1nccn1CC1CCc2c(c3ccccc3n2C)C1=O (stereo not drawn) [ONDANSETRON] |  |  |  | 0.021
CCOc1cc(C(=O)OC2CC3CCC(C2)N3C)c2ccccc2n1 (stereo not drawn) | 0.88 | 0.07 |  | 
CCCCCOc1cc(C(=O)OC2CC3CCC(C2)N3C)c2ccccc2n1 (stereo not drawn) | 0.86 | 1.13 |  | 
CCCCCCn1c(=O)cc(C(=O)OC2CC3CCC(C2)N3C)c2ccccc21 (stereo not drawn) | 1.1 |  |  | 
CCCn1c(=O)cc(C(=O)OC2CC3CCC(C2)N3C)c2ccccc21 (stereo not drawn) | 0.45 | 0.33 |  | 
CCCCn1c(=O)cc(C(=O)OC2CC3CCC(C2)N3C)c2cc(C)ccc21 (stereo not drawn) | 44 |  |  | 
CCCCCCOc1cc(C(=O)OC2CC3CCC(C2)N3C)c2ccccc2n1 (stereo not drawn) | 3.2 | 7.68 |  | 
CN1C2CCC1CC(OC(=O)c1cc(=O)n(-c3ccccc3)c3ccccc13)C2 (stereo not drawn) | 0.51 | 0.044 |  | 
CN1C2CCC1CC(NC(=O)c1cc(=O)n(C)c3ccccc13)C2 (stereo not drawn) | > 100 |  |  | 
